Series [1] can be described thus: Photoinactivation of human HFFF2 cells at 3 uM incubated for 60 mins followed by irradiated with 13.5 J cm'-2 of blue light. It counts as cell-based. The following applies: hfff2, 1 h. The essentials: (§1)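 HFFF2 fibroblasts were grown in DMEM with 10% FBS at 37 °C and 5% CO2, seeded at 7 × 10^3 cells/well and grown 48 h. Cells were incubated 60 min in the dark with PS in medium with 3% FBS, washed twice with PBS containing Ca2+/Mg2+, and irradiated in PBS with 13.5 J cm−2 of blue light. After 24 h in 10% FBS medium, viability was read by MTS (1.5 h, A492) as % of untreated control.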

Series [2] in a line: Photoinactivation of human HFFF2 cells at 5 uM incubated for 60 mins followed by irradiated with 13.5 J cm'-2 of blue light. The settings on record: hfff2, 1 h. It counts as cell-based. In outline: as §1
In series [3] the test system is Staphylococcus aureus. Nature of the series: Drug uptake in methicillin-resistant Staphylococcus aureus ATCC BAA-44 assessed as increase in red fluorescence at 1.5 uM incubated for 60 mins measured after drug washout by flow cytometry. The following applies: in vivo, 1 h. It counts as ADME, organism-based. The essentials: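 Stationary-phase overnight BHI cultures (37 °C) were washed twice and resuspended in PBS (pH 7.3) at ~2 × 10^7 cells/mL. They were then analysed by flow cytometry for cell-associated red porphyrin fluorescence, either unwashed or after three PBS washes (10 000g, 5 min). Cells without PS set the background fluorescence.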
(In general: In flow cytometry, cells or beads pass a laser one at a time.)

Series [4] can be described thus: Drug uptake in human HFFF2 cells assessed as increase in red fluorescence at 5 uM incubated for 60 to 3 hrs mins followed by irradiated with 13.5 J cm'-2 of blue light by flow cytometry. Type of series: ADME, cell-based. The settings on record: hfff2, 5 µM.
The test system of series [5] is Escherichia coli. Nature of the series: Drug uptake in Escherichia coli ATCC 25922 assessed as increase in red fluorescence at 5 uM incubated for 60 mins by flow cytometry. It counts as ADME, organism-based. The following applies: in vivo, 1 h. The essentials:
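Stationary-phase cells grown overnight in BHI at 37 °C, washed twice, resuspended in PBS pH 7.3 at ~2 × 10^7 cells/mL. Exposed to PS in the dark at room temperature for 60 min, then analysed directly or after three PBS washes (centrifugation at 10 000g for 5 min). Read-out is cell-associated porphyrin red fluorescence by flow cytometry; background taken from cells without PS.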

The nature of series [6]: Drug uptake in human HFFF2 cells assessed as increase in red fluorescence at 5 uM incubated for 60 to 3 hrs mins followed by irradiated with 13.5 J cm'-2 of blue light measured after drug washout by flow cytometry. It counts as ADME, cell-based. The following applies: hfff2, 5 µM.
A short description of series [7]: Photoinactivation of human HFFF2 cells incubated for 60 mins followed by irradiated with 13.5 J cm'-2 of blue light. Type of series: cell-based. The following applies: HFFF2, light or radiation study, 1 h.
A short description of series [8]: Drug uptake in human HFFF2 cells in assessed as increase in red fluorescence at 5 uM incubated for 60 to 3 hrs mins by flow cytometry. Type of series: ADME, cell-based. The following applies: hfff2, 5 µM.
A short description of series [9]: Drug uptake in human HFFF2 cells assessed as increase in red fluorescence at 5 uM incubated for 60 mins followed by irradiated with 13.5 J cm'-2 of blue light by flow cytometry. Type of series: ADME, cell-based. The settings on record: hfff2, 1 h.
Series [10] in a line: Drug uptake in human HFFF2 cells assessed as increase in red fluorescence at 5 uM incubated for 60 to 3 hrs mins followed by irradiated with 13.5 J cm'-2 of blue light by fluorescence microscopic analysis. It counts as ADME, cell-based. The settings on record: hfff2, 5 µM.
Series [11] can be described thus: Solubility of the compound in water. The settings on record: buffer. Type of series: physicochemical.
For series [12], the system named is Escherichia coli. Briefly: Photoinactivation of Escherichia coli ATCC 25922 assessed as log reduction of CFU at 5 uM incubated for 60 mins followed by irradiated with 13.5 J cm'-2 of blue light measured after drug washout. Type of series: functional. In outline:
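Overnight BHI cultures (37 °C, stationary phase) washed and resuspended in PBS pH 7.3 at ~2 × 10^7 cells/mL. Incubated with increasing PS concentrations for 60 min in the dark at room temperature. Serial 10-fold dilutions plated in duplicate on BHI agar for CFU; at least three independent experiments.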

The subject of series [13] is Staphylococcus aureus. Nature of the series: Photoinactivation of methicillin-resistant Staphylococcus aureus ATCC BAA-44 at 0.5 to 1 uM incubated for 60 mins followed by irradiated with 13.5 J cm'-2 of blue light. It counts as functional, organism-based. The essentials:
(§2)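 Stationary-phase overnight BHI cultures (37 °C) were washed and resuspended in PBS (pH 7.3) at ~2 × 10^7 cells/mL, then incubated with PS in the dark at rt for 60 min. Suspensions were left unwashed or washed three times with PBS. They were irradiated with blue light (390–460 nm, 15.2 mW cm−2) to 13.5 J cm−2. Serial 10-fold dilutions were plated in duplicate on BHI agar and cfu counted after overnight growth at 37 °C. Experiments were repeated at least three times.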

In series [14] the test system is Escherichia coli. Nature of the series: Photoinactivation of Escherichia coli ATCC 25922 assessed as log reduction of CFU at 15 uM incubated for 60 mins followed by irradiated with 13.5 J cm'-2 of blue light measured after drug washout. It counts as functional. The essentials:
as §2

Here are results for 4 molecules from ChEMBL document CHEMBL3124889, “Synthesis, spectroscopic, and photophysical characterization and photosensitizing activity toward prokaryotic and eukaryotic cells of porphyrin-magainin and -buforin conjugates” (J Med Chem, 2014).

The structures appear in SMILES notation. Calls of active or inactive are those of the source. No cut-off for these calls is given here. Where a SMILES comes first, the peptide text is derived from it. [ ]: non-standard residue; d: D form. The star is where a group is joined. Benzoyl(4-TriPhPorphyrinyl) = O=C(c1ccc(-c2c3nc(c(-c4ccccc4)c4ccc([nH]4)c(-c4ccccc4)c4nc(c(-c5ccccc5)c5ccc2[nH]5)C=C4)C=C3)cc1)*; X1 = C[n+]1ccc(-c2c3nc(c(-c4cc[n+](C)cc4)c4ccc([nH]4)c(-c4cc[n+](C)cc4)c4nc(c(-c5ccc(C(=O)*)cc5)c5ccc2[nH]5)C=C4)C=C3)cc1; His(π-Me) = Cn1cncc1C[C@H](N)C(=O)O

For `O=C(O)c1ccc(-c2c3nc(c(-c4ccccc4)c4ccc([nH]4)c(-c4ccccc4)c4nc(c(-c5ccccc5)c5ccc2[nH]5)C=C4)C=C3)cc1`, the Activity entry in series [1] and in series [2] was “Toxic” in each case. The Drug uptake result in the series with Staphylococcus aureus [3] is “Not Active”; in [4], “Active”; in the series with Escherichia coli [5], “Not Active”; in series [6], “Active”; in series [8] it was “Active”; in [9], “Active”. Moreover, the Drug uptake result in series [10] is given as “Not Active”. Besides, the IC50 (commonly the midpoint of a concentration-inhibition curve) in [7] worked out at 1270 nM. The solubility entry in series [11] was “Insoluble”.

In the case of `C[n+]1ccc(-c2c3nc(c(-c4cc[n+](C)cc4)c4ccc([nH]4)c(-c4ccc(C(=O)O)cc4)c4ccc([nH]4)c(-c4cc[n+](C)cc4)c4nc2C=C4)C=C3)cc1`, the Activity entry in series [1] and in [2] was “Toxic” in each case. In addition, the Drug uptake result in the series on Staphylococcus aureus [3] was “Not Active”; in series [4], “Active”; in the series with Escherichia coli [5], “Not Active”; in series [6], “Active”; in [8], “Active”; in series [9] it was “Active”. Also, the Drug uptake result in series [10] is “Not Active”. Moreover, the outcome in the series with Escherichia coli [12] and in the series on Staphylococcus aureus [13] was Active. The IC50 in series [7] turned out to be 230 nM. In the series on Escherichia coli [14], the CFU/ml amounted to 1 log reduction.

In the case of `CC[C@H](C)[C@H](NC(=O)[C@H](Cc1ccc(O)cc1)NC(=O)[C@@H](NC(=O)[C@@H]1CCCN1C(=O)[C@H](CCCNC(=N)N)NC(=O)[C@H](CC(N)=O)NC(=O)[C@H](CC(N)=O)NC(=O)CNC(=O)c1ccc(-c2c3nc(c(-c4ccccc4)c4ccc([nH]4)c(-c4ccccc4)c4nc(c(-c5ccccc5)c5ccc2[nH]5)C=C4)C=C3)cc1)C(C)C)C(=O)N1CCC[C@H]1C(=O)N[C@@H](CCC(N)=O)C(=O)N1CCC[C@H]1C(=O)N[C@@H](CCCNC(=N)N)C(=O)N1CCC[C@H]1C(=O)N1CCC[C@H]1C(=O)N[C@@H](Cc1cnc[nH]1)C(=O)N1CCC[C@H]1C(=O)N[C@@H](CCCNC(=N)N)C(=O)N[C@@H](CC(C)C)C(=O)O` ({Benzoyl(4-TriPhPorphyrinyl)}-GNNRPVYIPQPRPPHPRL-OH), the Drug uptake entry in [4], in series [6], in series [8] and in series [10] was “Active” throughout. For the same molecule, the concentration for half-maximal inhibition (IC50) in [7] was found to be 21 nM.

Consider `CC[C@H](C)[C@H](NC(=O)[C@H](Cc1ccc(O)cc1)NC(=O)[C@@H](NC(=O)[C@@H]1CCCN1C(=O)[C@H](CCCNC(=N)N)NC(=O)[C@H](CC(N)=O)NC(=O)[C@H](CC(N)=O)NC(=O)CNC(=O)c1ccc(-c2c3nc(c(-c4cc[n+](C)cc4)c4ccc([nH]4)c(-c4cc[n+](C)cc4)c4nc(c(-c5cc[n+](C)cc5)c5ccc2[nH]5)C=C4)C=C3)cc1)C(C)C)C(=O)N1CCC[C@H]1C(=O)N[C@@H](CCC(N)=O)C(=O)N1CCC[C@H]1C(=O)N[C@@H](CCCNC(=N)N)C(=O)N1CCC[C@H]1C(=O)N1CCC[C@H]1C(=O)N[C@@H](Cc1cncn1C)C(=O)N1CCC[C@H]1C(=O)N[C@@H](CCCNC(=N)N)C(=O)N[C@@H](CC(C)C)C(=O)O` (X1-GNNRPVYIPQPRPP[His(π-Me)]PRL-OH), for which the Drug uptake result was “Active” in [4], “Active” in series [6], “Active” in series [8] and “Not Active” in series [10]. The IC50 in series [7] amounted to 9 nM.
